Calls of active or inactive are those of the source. No cut-off for these calls is given here.
Columns and labels:
[1] = tested on: Mus musculus; assay: Hypoglycemic activity in Balb/c mouse assessed as effective dose causing reduction in blood glucose level administered orally 60 mins prior to glucose challenge measured for 60 mins by IPGTT; type: functional; details: po, 1 h
[2] = Protein binding in plasma (unknown origin) by equilibrium dialysis method; type: ADME, cell-free; details: human, read-out: PPB
Method in brief: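 Plasma protein binding measured by equilibrium dialysis.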

[3] = molecular target: T1, Peroxisome proliferator-activated receptor alpha (Homo sapiens) (UniProt Q07869); assay: Displacement of [3H]-[…] from PPARalpha (unknown origin) expressed in baculovirus infected Sf9 insect cells upto 30 uM measured after 10 hrs by microbeta scintillation counting analysis; details: dose microM <=30, time 10.0 hrs
T1 sequence (whole entry): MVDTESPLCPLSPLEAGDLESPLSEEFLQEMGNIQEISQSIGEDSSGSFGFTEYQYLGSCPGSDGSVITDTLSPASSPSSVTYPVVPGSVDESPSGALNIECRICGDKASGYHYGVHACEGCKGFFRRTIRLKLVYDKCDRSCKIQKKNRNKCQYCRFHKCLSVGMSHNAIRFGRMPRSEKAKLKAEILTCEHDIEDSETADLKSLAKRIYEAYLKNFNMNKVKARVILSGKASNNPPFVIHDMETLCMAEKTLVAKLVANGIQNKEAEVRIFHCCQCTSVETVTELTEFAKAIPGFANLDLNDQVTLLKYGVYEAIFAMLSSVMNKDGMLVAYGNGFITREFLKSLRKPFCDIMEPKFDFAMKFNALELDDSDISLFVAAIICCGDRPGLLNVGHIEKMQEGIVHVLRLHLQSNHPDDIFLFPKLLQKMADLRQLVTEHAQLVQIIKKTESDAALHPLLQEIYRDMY
Method in brief: (§1)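 Scintillation proximity assay. Sf9 lysates with baculovirus-expressed PPARα (0.3 μg), PPARδ (0.5 μg) or PPARγ (1.25 μg), each with RXRα, were bound via biotinylated DR2 oligo (0.126 nM) to streptavidin yttrium silicate beads. Buffer was HEPES pH 7.8 with KCl, MgCl2, DTT, CHAPS, 14% glycerol and salmon sperm DNA. A 3H reference agonist ligand was used, with 11 compound concentrations, for 10 h. Nonspecific binding was defined with 10000 nM unlabeled reference. Ki was derived from IC50.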

[4] = molecular target: T2, Peroxisome proliferator-activated receptor delta (Homo sapiens) (UniProt Q03181); assay: Displacement of [3H]-[…] from PPARdelta (unknown origin) expressed in baculovirus infected Sf9 insect cells upto 30 uM measured after 10 hrs by microbeta scintillation counting analysis; details: dose microM <=30, time 10.0 hrs; method in brief: as §1
T2 sequence (whole entry): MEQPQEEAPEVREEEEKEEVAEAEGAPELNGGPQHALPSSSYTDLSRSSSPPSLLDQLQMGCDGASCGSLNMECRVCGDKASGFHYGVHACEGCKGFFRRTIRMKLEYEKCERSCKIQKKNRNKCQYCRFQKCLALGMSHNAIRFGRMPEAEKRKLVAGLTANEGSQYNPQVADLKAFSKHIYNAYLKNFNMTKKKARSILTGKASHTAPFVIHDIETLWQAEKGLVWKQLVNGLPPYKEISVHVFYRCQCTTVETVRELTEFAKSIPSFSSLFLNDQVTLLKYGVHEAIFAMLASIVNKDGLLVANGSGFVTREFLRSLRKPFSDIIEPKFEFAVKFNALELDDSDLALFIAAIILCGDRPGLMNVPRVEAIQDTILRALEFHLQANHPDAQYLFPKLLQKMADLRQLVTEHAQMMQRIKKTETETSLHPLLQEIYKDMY

[5] = molecular target: T3, Peroxisome proliferator-activated receptor gamma (Homo sapiens) (UniProt P37231); assay: Displacement of [3H]-[…] from PPARgamma (unknown origin) expressed in baculovirus infected Sf9 insect cells upto 30 uM measured after 10 hrs by microbeta scintillation counting analysis; details: dose microM <=30, time 10.0 hrs; method in brief: as §1
T3 sequence (whole entry): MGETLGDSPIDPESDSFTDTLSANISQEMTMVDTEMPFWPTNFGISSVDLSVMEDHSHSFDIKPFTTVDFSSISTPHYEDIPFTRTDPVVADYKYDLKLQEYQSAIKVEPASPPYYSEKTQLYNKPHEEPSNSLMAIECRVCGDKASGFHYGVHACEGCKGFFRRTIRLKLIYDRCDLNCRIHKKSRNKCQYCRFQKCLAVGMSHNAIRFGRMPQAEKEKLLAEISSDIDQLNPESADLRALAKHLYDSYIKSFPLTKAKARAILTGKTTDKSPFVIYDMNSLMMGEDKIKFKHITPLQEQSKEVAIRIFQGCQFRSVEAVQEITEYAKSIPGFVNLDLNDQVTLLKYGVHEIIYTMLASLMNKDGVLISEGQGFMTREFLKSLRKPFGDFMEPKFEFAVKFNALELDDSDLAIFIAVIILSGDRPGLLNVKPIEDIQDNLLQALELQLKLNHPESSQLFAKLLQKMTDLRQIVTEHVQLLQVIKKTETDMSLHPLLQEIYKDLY

[6] = AUC in hyperglycemic Balb/c mouse plasma at 29.4 mg/kg measured upto 60 mins; type: ADME, organism-based; set-up: dose 29.4 mg/kg, time <=60
[7] = molecular target: T4, Free fatty acid receptor 1 (Homo sapiens, UniProt O14842); assay: Displacement of [3H]-TAK-875 from human recombinant full-length GPR40 expressed in human HEK293 cell membrane incubated for 2 hrs by solid scintillation counting method; type: cell membranes
[8] = molecular target: T4, Free fatty acid receptor 1; assay: Agonist activity at human recombinant full length GPR40 overexpressed in human HEK293 cells assessed as increase in intracellular calcium level measured over 3 mins by calcium 4 dye based FLIPR assay; type: functional, cell-based
Method in brief: (§2)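 HEK293 cells overexpressing hGPR40 (25K/well) were cultured overnight in DMEM/F12 with 0.2% FBS and geneticin. Compound was tested at 40 μM–0.1 nM final (20-point, 1% DMSO), and FLIPR fluorescence was read over 3 min.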

[9] = molecular target: T4, Free fatty acid receptor 1; assay: Agonist activity at human recombinant full length GPR40 overexpressed in human HEK293 cells assessed as increase in intracellular calcium level measured over 3 mins by calcium 4 dye based FLIPR assay relative to 100 uM linoleic acid; type: functional, cell-based; details: filed as agonist; method in brief: as §2
[10] = molecular target: T4, Free fatty acid receptor 1; assay: Agonist activity at human recombinant full-length Prolink-tagged GPR40 fused with EA-tagged beta-arrestin expressed in human HEK293 cells assessed as induction of beta-arrestin recruitment measured after 90 mins by beta-galactosidase based PathHunter assay; type: cell-based
Method in brief: (§3)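 PathHunter β-gal complementation. Cells were incubated overnight at 5000/well in medium with 1% heat-inactivated FBS. Compound was added as a 20-point 2-fold series from a top final of 100 μM (1% DMSO) for 90 min at 37 °C, followed by detection reagents and chemiluminescence read after 1 h at rt.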

[11] = molecular target: T4, Free fatty acid receptor 1; assay: Agonist activity at human recombinant full-length Prolink-tagged GPR40 fused with EA-tagged beta-arrestin expressed in human HEK293 cells assessed as induction of beta-arrestin recruitment measured after 90 mins by beta-galactosidase based PathHunter assay relative to control; type: cell-based; details: filed as agonist; method in brief: as §3
[12] = molecular target: Free fatty acid receptor 1 (Mus musculus, UniProt Q76JU9); assay: Agonist activity at Prolink-tagged mouse GPR40 fused with EA-tagged beta-arrestin expressed in human U2OS cells assessed as induction of beta-arrestin recruitment measured after 90 mins by beta-galactosidase based PathHunter assay; type: cell-based; method in brief: as §3
[13] = molecular target: Free fatty acid receptor 1 (Mus musculus) (UniProt Q76JU9); assay: Agonist activity at Prolink-tagged mouse GPR40 fused with EA-tagged beta-arrestin expressed in human U2OS cells assessed as induction of beta-arrestin recruitment measured after 90 mins by beta-galactosidase based PathHunter assay relative to control; type: cell-based; details: filed as agonist; method in brief: as §3
[14] = molecular target: Free fatty acid receptor 1 (Rattus norvegicus, UniProt Q8K3T4); assay: Agonist activity at Prolink-tagged rat GPR40 fused with EA-tagged beta-arrestin expressed in human U2OS cells assessed as induction of beta-arrestin recruitment measured after 90 mins by beta-galactosidase based PathHunter assay; type: cell-based; method in brief: as §3
[15] = molecular target: Free fatty acid receptor 1 (Rattus norvegicus) (UniProt Q8K3T4); assay: Agonist activity at Prolink-tagged rat GPR40 fused with EA-tagged beta-arrestin expressed in human U2OS cells assessed as induction of beta-arrestin recruitment measured after 90 mins by beta-galactosidase based PathHunter assay relative to control; type: cell-based; details: filed as agonist; method in brief: as §3
[16] = molecular target: T4, Free fatty acid receptor 1; assay: Agonist activity at human recombinant full length GPR40 overexpressed in human HEK293 cells assessed as increase in inositol phosphate accumulation in presence of terbium cryptate-labeled anti IP1/d2-labelled IP1 measured after 120 mins by HTRF assay; type: functional, cell-based
Method in brief: (§4)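 HEK293 hGPR40 cells (20K/well) were cultured overnight, washed, and held in IP1 stimulation buffer. IP-1 was measured by competitive HTRF immunoassay with terbium cryptate anti-IP1 mAb and d2-labelled IP1.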

[17] = molecular target: T4, Free fatty acid receptor 1; assay: Agonist activity at human recombinant full length GPR40 overexpressed in human HEK293 cells assessed as increase in inositol phosphate accumulation in presence of terbium cryptate-labeled anti IP1/d2-labelled IP1 measured after 120 mins by HTRF assay relative to AMG837; type: functional, cell-based; details: filed as agonist; method in brief: as §4
[18] = molecular target: Voltage-gated inwardly rectifying potassium channel KCNH2 (Homo sapiens, UniProt Q12809); assay: Inhibition of human ERG
[19] = tested on: Rattus norvegicus; assay: Hypoglycemic activity in Zucker fatty diabetes mellitus rat model assessed as reduction in blood glucose level at 3 mg/kg, po administered for 21 days and measured at 10 to 60 mins post glucose challenge on day 1 by OGTT; type: functional, organism-based; details: time 21.0 day
[20] = tested on: Rattus norvegicus; assay: Hypoglycemic activity in Zucker fatty diabetes mellitus rat model assessed as increase in insulin levels in plasma at 3 mg/kg, po administered for 21 days and measured at 10 to 60 mins post glucose challenge on day 1 by OGTT; type: functional, organism-based; details: time 21.0 day
[21] = molecular target: Free fatty acid receptor 1 (Rattus norvegicus) (UniProt Q8K3T4); assay: Agonist activity at GPR40 in Sprague-Dawley rat pancreatic islets assessed as induction of glucose-mediated insulin secretion measured after 90 mins in EBSS buffer by ELISA; type: tissue-based; details: Pancreatic islet, filed as agonist
Method in brief: (§5)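 Glucose-dependent insulin secretion in mouse MIN6 cells or rat islet cells, scored as secretion above the glucose-alone level.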

[22] = molecular target: Free fatty acid receptor 1 (Mus musculus) (UniProt Q76JU9); assay: Agonist activity at GPR40 in mouse MIN6 cells assessed as induction of glucose-mediated insulin secretion incubated for 2 hrs by ELISA; type: cell-based; details: filed as agonist; method in brief: as §5
[23] = Drug distribution in C57BL/6 mouse spleen at 3 microg/kg, iv administered as single dose observed at 20 to 40 mins by LC-MS/MS analysis; type: ADME, organism-based; details: in vivo, 0.003 mg/kg, time 20-40 min, dose 3 µg/kg
Method in brief: (§6)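 Tracer microdose study in fed male C57BL/6 mice: single 3 μg/kg IV dose in 25% HP-BCD. Mice were killed by cervical dislocation, and spleen, ascending colon, skeletal muscle and plasma were sampled at 20 and 40 min.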

[24] = Drug distribution in C57BL/6 mouse colon at 3 microg/kg, iv administered as single dose observed at 20 to 40 mins by LC-MS/MS analysis; type: ADME, organism-based; details: in vivo, 0.003 mg/kg, time 20-40 min, dose 3 µg/kg; method in brief: as §6
[25] = Protein binding in C57BL/6 mouse plasma at 3 microg/kg, iv by LC-MS/MS analysis; type: ADME, organism-based; details: in vivo, 0.003 mg/kg, dose 3 µg/kg
[26] = AUC in hyperglycemic Balb/c mouse plasma at 1 mg/kg measured upto 60 mins; type: ADME, organism-based; set-up: dose 1 mg/kg, time <=60

T4 sequence (O14842 whole entry): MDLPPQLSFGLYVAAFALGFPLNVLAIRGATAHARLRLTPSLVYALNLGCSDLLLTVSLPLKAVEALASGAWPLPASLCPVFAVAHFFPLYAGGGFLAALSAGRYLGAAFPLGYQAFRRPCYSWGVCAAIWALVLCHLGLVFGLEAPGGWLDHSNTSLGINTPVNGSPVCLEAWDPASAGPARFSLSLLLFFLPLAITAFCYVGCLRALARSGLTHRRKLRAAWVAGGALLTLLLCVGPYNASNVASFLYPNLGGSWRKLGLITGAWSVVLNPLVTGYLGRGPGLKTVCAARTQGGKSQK
Free fatty acid receptor 1 (Rattus norvegicus), sequence (Q8K3T4 whole entry, the tested form may be a part): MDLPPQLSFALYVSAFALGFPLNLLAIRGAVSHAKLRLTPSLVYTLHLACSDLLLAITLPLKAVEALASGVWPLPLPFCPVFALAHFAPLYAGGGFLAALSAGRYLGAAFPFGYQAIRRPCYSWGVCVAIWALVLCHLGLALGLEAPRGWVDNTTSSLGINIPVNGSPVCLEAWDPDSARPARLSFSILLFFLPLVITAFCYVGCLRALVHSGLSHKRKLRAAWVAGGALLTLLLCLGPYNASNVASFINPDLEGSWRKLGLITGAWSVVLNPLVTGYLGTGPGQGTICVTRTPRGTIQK
Free fatty acid receptor 1 (Mus musculus), sequence (Q76JU9 whole entry, the tested form may be a part): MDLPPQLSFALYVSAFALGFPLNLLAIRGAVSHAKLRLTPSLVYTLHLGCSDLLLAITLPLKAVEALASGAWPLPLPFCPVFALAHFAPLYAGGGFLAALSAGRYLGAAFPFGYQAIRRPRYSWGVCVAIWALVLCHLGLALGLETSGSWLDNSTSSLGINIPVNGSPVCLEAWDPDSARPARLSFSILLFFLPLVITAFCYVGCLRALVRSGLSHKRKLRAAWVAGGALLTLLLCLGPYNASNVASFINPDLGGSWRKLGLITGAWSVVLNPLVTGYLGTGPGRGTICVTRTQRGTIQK
Free fatty acid receptor 1 (Rattus norvegicus, UniProt Q8K3T4), sequence (Q8K3T4 whole entry, the tested form may be a part): as the sequence (Q8K3T4 whole entry, the tested form may be a part) above
Free fatty acid receptor 1 (Mus musculus, UniProt Q76JU9), sequence (Q76JU9 whole entry, the tested form may be a part): as the sequence (Q76JU9 whole entry, the tested form may be a part) above
Voltage-gated inwardly rectifying potassium channel KCNH2, sequence (Q12809 whole entry): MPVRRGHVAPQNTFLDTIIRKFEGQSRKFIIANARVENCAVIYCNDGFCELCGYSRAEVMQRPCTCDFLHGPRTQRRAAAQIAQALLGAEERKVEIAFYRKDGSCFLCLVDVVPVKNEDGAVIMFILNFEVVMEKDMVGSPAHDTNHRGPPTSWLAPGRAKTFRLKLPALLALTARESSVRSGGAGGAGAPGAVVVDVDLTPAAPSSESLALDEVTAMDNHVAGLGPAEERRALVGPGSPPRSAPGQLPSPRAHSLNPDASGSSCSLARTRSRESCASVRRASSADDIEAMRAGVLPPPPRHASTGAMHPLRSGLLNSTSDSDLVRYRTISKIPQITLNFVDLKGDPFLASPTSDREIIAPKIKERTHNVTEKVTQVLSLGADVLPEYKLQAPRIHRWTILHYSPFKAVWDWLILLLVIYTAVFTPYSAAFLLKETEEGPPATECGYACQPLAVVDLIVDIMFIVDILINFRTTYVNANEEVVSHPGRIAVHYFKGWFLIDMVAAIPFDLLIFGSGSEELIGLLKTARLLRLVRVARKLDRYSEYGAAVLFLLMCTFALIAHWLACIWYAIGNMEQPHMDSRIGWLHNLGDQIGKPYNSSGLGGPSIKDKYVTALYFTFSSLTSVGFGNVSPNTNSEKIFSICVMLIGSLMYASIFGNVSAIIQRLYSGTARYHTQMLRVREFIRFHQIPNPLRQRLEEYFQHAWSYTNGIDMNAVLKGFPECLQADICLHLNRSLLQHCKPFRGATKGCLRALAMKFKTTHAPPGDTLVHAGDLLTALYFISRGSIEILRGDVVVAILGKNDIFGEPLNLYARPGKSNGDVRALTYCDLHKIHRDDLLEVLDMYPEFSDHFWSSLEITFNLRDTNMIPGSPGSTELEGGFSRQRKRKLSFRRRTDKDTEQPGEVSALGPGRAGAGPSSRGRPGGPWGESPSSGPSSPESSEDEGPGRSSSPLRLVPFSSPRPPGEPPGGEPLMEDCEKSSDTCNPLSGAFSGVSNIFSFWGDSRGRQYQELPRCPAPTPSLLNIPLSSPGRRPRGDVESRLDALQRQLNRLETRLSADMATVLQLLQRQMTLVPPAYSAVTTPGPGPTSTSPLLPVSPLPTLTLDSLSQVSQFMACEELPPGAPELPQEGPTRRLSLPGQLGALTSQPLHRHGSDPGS

SMILES | ED90 [1] [mg/kg] | fraction unbound [2] | Activity [3] | Activity [4] | Activity [5] | EC50 [12] [nM] | Emax [13] [%] | EC50 [14] [nM] | Emax [15] [%] | also measured
Cc1cc(OCCCS(C)(=O)=O)cc(C)c1-c1cccc(COc2ccc3c(c2)OC[C@H]3CC(=O)O)c1 | 29.4 | < 0.01 | inactive | inactive | inactive |  |  |  |  | AUC at 1 h [6]: 7370 ng·h/mL
CC#C[C@@H](CC(=O)O)c1ccc(OCc2ccc(CN3CCC4(C=Cc5ccccc54)CC3)c(OC)c2)cc1 |  | < 0.01 | inactive | inactive | inactive | 1.4 | 128 | 3 | 119 | Ki [7]: 2.5 nM; EC50 [8]: 17 nM; Emax [9]: 61%; EC50 [10]: 10 nM; Emax [11]: 140%; EC50 [16]: 7.4 nM; Emax [17]: 345%; Ki [18]: 6300 nM
CN(CCOc1ccc(CC2SC(=O)NC2=O)cc1)c1ccccn1 (centres undefined) |  |  |  |  |  |  |  |  |  | Activity [19]: inactive; Activity [20]: inactive
CC#C[C@@H](CC(=O)O)c1ccc(OCc2cccc(-c3ccc(C(F)(F)F)cc3)c2)cc1 | 1 | < 0.01 | inactive | inactive | inactive | 1.5 | 137 | 3.2 | 148 | Activity [21]: Active; Activity [22]: Active; Drug uptake [23]: Not Active; Drug uptake [24]: Not Active; PPB [25]: Active; AUC at 1 h [26]: 33900 ng·h/mL
